Active and inactive are the calls of the source. The calls are words filed in the database; no cut-off is given here.
Assays:
Nucleic Acid [1] = experiment: Binding affinity to poy A-poly U RNA assessed as change in thermal melting temperature at compound to polynucleotide ratio of 0.3 at pH 7 by […]; assay type: nucleic-acid assay
Outline: (§1)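 Thermal melting of ds-polynucleotides at r = [compound]/[polynucleotide] = 0.3, pH 7 Na cacodylate buffer 0.02 M (I = 0.005 M; poly A–poly T at I = 0.05 M); ΔTm reported, error ±0.5 °C.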

Nucleic Acid [2] = experiment: Binding affinity to poy A-poly T DNA assessed as change in thermal melting temperature at compound to polynucleotide ratio of 0.3 at pH 7 by […]; assay type: nucleic-acid assay; outline: as §1
Calf thymus DNA [3] = experiment: Binding affinity to calf thymus DNA by fluorimetric binding titration study; assay type: nucleic-acid assay; conditions: Bos taurus
Nucleic Acid [4] = experiment: Binding affinity to poy A-poly U RNA by fluorimetric binding titration study; assay type: nucleic-acid assay
HL-60 [5] = experiment: Cytotoxicity against human HL60 cells after 72 hrs by MTT assay; assay type: functional, cell-based; conditions: HL-60, 72 h
Outline: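 MTT viability: 2.5 × 10^4 cells/well in triplicate, exposed to 0.01–100 µM compound for 72 h at 37 °C, 5% CO2; MTT 3 h at 37 °C, SDS/DMF lysis 4 h; absorbance 570 nm (reference 590 nm); expressed as % of vehicle-only cells; IC50 from individual inhibition curves; means of three experiments with SD.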

[6] = Cytotoxicity against human HT29-AK cells after 72 hrs by MTT assay; assay type: functional, cell-based
MDA-MB-231 = experiment: Cytotoxicity against human MDA-MB-231 cells after 72 hrs by MTT assay; assay type: functional, cell-based; conditions: MDA-MB-231, 72 h
Calf thymus DNA [7] = experiment: Binding affinity to calf thymus DNA assessed as change in thermal melting temperature at compound to polynucleotide ratio of 0.3 at pH 7 by thermal melting analysis; conditions: Bos taurus
MCF7 = experiment: Cytotoxicity against human MCF7 cells after 72 hrs by MTT assay; assay type: functional, cell-based; conditions: MCF7, 72 h
Plasmodium falciparum = experiment: Antimalarial activity after 48 hrs against chloroquine-sensitive Plasmodium falciparum 3D7 by [3H]hypoxanthine uptake; assay type: functional, organism-based
HL-60 [8] = experiment: Induction of apoptosis in human HL60 cells assessed as induction of mitochondrial membrane depolarization by tetramethylrhodamine ethyl ester-based flow cytometry; assay type: functional, cell-based
Outline: (§2)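 HL60 cells treated 24 h; 5 × 10^5 cells washed in HBSS, loaded with 50 nM TMRE in HBSS for 10 min at 37 °C; ≥500 cells read by flow cytometry on FL-2 to score depolarised mitochondria; mean ± SD of three independent experiments, Mann-Whitney U vs drug blank.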

HL-60 [9] = experiment: Induction of apoptosis in human HL60 cells assessed as induction of mitochondrial membrane depolarization at 1 uM by tetramethylrhodamine ethyl ester-based flow cytometry; assay type: functional, cell-based; outline: as §2
HL-60 [10] = experiment: Induction of apoptosis in human HL60 cells assessed as induction of mitochondrial membrane depolarization at 10 uM after 24 hrs by tetramethylrhodamine ethyl ester-based flow cytometry; assay type: functional; outline: as §2
HL-60 [11] = experiment: Induction of apoptosis in human HL60 cells assessed as accumulation at sub-G0/G1 phase after 24 hrs by propidium iodide-based flow cytometry; assay type: functional, cell-based
Outline: (§3)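 HL60 cells treated 24 h; 1 × 10^6 cells washed in HBSS, fixed in ice-cold 70% ethanol at −20 °C for 2 h, stained with PI (40 µg/mL) plus RNase 0.1 mg/mL and 3.8 mM sodium citrate in PBS, 30 min at 37 °C; ≥5000 cells read on FL-2; sub-G0/G1 fraction from DNA content; mean ± SD of three independent experiments, Mann-Whitney U vs drug blank.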

HL-60 [12] = experiment: Induction of apoptosis in human HL60 cells assessed as accumulation at sub-G0/G1 phase at 10 uM after 24 hrs by propidium iodide-based flow cytometry; assay type: functional; outline: as §3
HL-60 [13] = experiment: Induction of apoptosis in human HL60 cells assessed as caspase-3 activation after 24 hrs by Western blot analysis; assay type: functional, cell-based
Outline: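 HL60 cells treated 24 h with 0.5, 1.0, 5 or 10 µM alongside untreated control; 3 × 10^6 cells washed and sonicated, protein by Bradford; 20 µg per lane denatured 3 min at 95 °C, resolved on 14% SDS–PAGE, transferred to nitrocellulose; read-out pro-caspase-3 (32 kDa) and processed active subunit.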

Nucleic Acid [14] = experiment: Binding affinity to poy A-poly U RNA assessed as intercalation into double helix by circular dichroism analysis; assay type: nucleic-acid assay
Calf thymus DNA [15] = experiment: Binding affinity to calf thymus DNA assessed as intercalation into double helix by circular dichroism analysis; assay type: nucleic-acid assay; conditions: Bos taurus
Outline: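 CD spectra of ct-DNA (1 × 10^-5 mol dm^-3) titrated at various r = [compound]/[ctDNA], change followed at 280 nm; induced acridine CD band at ct-DNA 1 × 10^-4 mol dm^-3; pH 7 Na cacodylate buffer, I = 0.05 M.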

Compound	ΔTm (Nucleic Acid [1])	ΔTm (Nucleic Acid [2])	Ks (Calf thymus DNA [3])	Ks (Nucleic Acid [4])	IC50 (HL-60 [5])	IC50 [6]	IC50 (MDA-MB-231)	ΔTm (Calf thymus DNA [7])	IC50 (MCF7)	IC50 (Plasmodium falciparum)	Activity (HL-60 [8])	Activity (HL-60 [9])	Activity (HL-60 [10])	Activity (HL-60 [11])	Activity (HL-60 [12])	Activity (HL-60 [13])	Activity (Nucleic Acid [14])	Activity (Calf thymus DNA [15])
COc1ccc2nc3cc(Cl)ccc3c(NCCN)c2c1	2.2 °C	2.9 °C	1 ×10⁶ /M	1 ×10⁶ /M	12500 nM	6.57 µM	8.12 µM	9.3 °C										
COc1ccc2nc3cc(Cl)ccc3c(NCCCCNC(=O)C[C@H]3O[C@@H]4O[C@@]5(C)CC[C@H]6[C@H](C)CC[C@@H]([C@H]3C)[C@@]46OO5)c2c1					1580 nM	247 µM	43.3 µM		11.7 µM	20.3 nM								
C[C@H]1[C@@H](O)O[C@@H]2O[C@@]3(C)CC[C@H]4[C@H](C)CC[C@@H]1[C@@]24OO3 [ARTENIMOL]						16.1 µM	99.8 µM		45.2 µM	2.3 nM								
COc1ccc2nc3cc(Cl)ccc3c(NCCCNC(=O)C[C@H]3O[C@@H]4O[C@@]5(C)CC[C@H]6[C@H](C)CC[C@@H]([C@H]3C)[C@@]46OO5)c2c1					3080 nM	9.91 µM	11.6 µM		11.8 µM	22.4 nM	Dose-dependent effect	Active	98%	Dose-dependent effect	57%	Dose-dependent effect		
COc1ccc2nc3cc(Cl)ccc3c(N3CCN(C(=O)C[C@H]4O[C@@H]5O[C@@]6(C)CC[C@H]7[C@H](C)CC[C@@H]([C@H]4C)[C@@]57OO6)CC3)c2c1					560 nM	> 750 µM	21.1 µM		3.51 µM	290 nM								
COc1ccc2nc3cc(Cl)ccc3c(NCCNC(=O)C[C@H]3O[C@@H]4O[C@@]5(C)CC[C@H]6[C@H](C)CC[C@@H]([C@H]3C)[C@@]46OO5)c2c1	2.4 °C	0.6 °C	1 ×10⁶ /M	1 ×10⁶ /M	1170 nM	194 µM	49 µM	3.1 °C	13.7 µM	5.96 nM							inactive	inactive

— ChEMBL document CHEMBL1153331, “Antitumour and antimalarial activity of artemisinin-acridine hybrids” (Bioorg Med Chem Lett, 2009)
